Data from ChEMBL document CHEMBL2046437, “In vitro stability and in vivo anti-inflammatory efficacy of synthetic jasmonates” (Bioorg Med Chem, 2012).
pEC50: −log10 of the molar value. Calls of active or inactive are those of the source. The calls are words filed in the database; no cut-off is given here.

Experiments:
[1] = Stability in presence of porcine liver esterase assessed as esterase-mediated compound hydrolysis by measuring ratio of intact compounds and their corresponding acids in pH 7.4 phosphate buffer at 37 degC at 30 mins post incubation by RP-HPLC; type: ADME; details: pig, isolated protein, pH 7.4, 0.5 h
Method in brief: (§1)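 About 0.5 mg ester was incubated with 50 µL porcine liver esterase stock in 0.01 M phosphate buffer (pH 7.4, 1 mL) plus 10 µL acetone at 37 °C. Intact ester/acid peak-area ratio given as mean ± SD of two experiments.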

RAW264.7 [2] = test: Antiinflammatory activity in LPS-activated mouse RAW264.7 cells assessed as inhibition of nitric oxide production incubated for 24 hrs by ELISA; type: functional, cell-based; details: RAW264.7, 24 h, in the assay text read “by Griess reagent method” for “by ELISA”
Method in brief: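 RAW264.7 macrophages (DMEM, 10% FBS, penicillin/streptomycin, 37 °C, 5% CO2) treated with LPS plus compounds for 24 h. Nitrite in supernatant measured by Griess reagent (10 min, room temperature, dark), absorbance 540 nm, quantified against sodium nitrite standard curve. EC50 reported from triplicate experiments, mean ± SD.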

[3] = Cytotoxicity in mouse RAW264.7 cells after 24 hrs by MTT assay; type: cell-based; details: read-out: TC50
Method in brief: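 RAW264.7 cells in DMEM with 10% FBS were treated for 24 h, then incubated with MTT for 4 h. Formazan was dissolved in DMSO for 30 min and absorbance read at 540 nm. TC50 reported as mean ± SD of triplicate experiments.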

[4] = Stability in presence of porcine liver esterase assessed as esterase-mediated compound hydrolysis by measuring ratio of intact compounds and their corresponding acids in pH 7.4 phosphate buffer at 37 degC at 60 mins post incubation by RP-HPLC; type: ADME; details: pig, isolated protein, pH 7.4, 1 h; method in brief: as §1
RAW264.7 [5] = test: Selectivity index, ratio of TC50 for mouse RAW264.7 cells to EC50 for antiinflammatory activity in LPS-activated mouse RAW264.7 cells; type: functional
Rattus norvegicus [6] = test: Antiinflammatory activity in Sprague-Dawley rat assessed as inhibition of carrageenan-induced paw edema at 50 mg/kg, ip dosed 30 mins before carrageenan challenge measured before 6 hrs post carrageenan challenge; type: functional, organism-based; parameters: dose 50 mg/kg
Method in brief: (§2)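 Male Sprague–Dawley rats (140–160 g, 5 weeks old) received a single intraperitoneal dose in 5% cremophor/5% ethanol in PBS, with vehicle as control. 30 min later, 0.1 mL of 1% carrageenan in saline was injected subplantar into the right hind paw, with saline in the left. Paw volume was measured by plethysmometer at 0, 0.5, 1, 2, 4, 6 and 24 h.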

Rattus norvegicus [7] = test: Antiinflammatory activity in Sprague-Dawley rat assessed as inhibition of carrageenan-induced paw edema at 50 mg/kg, ip dosed 30 mins before carrageenan challenge measured at 24 hrs post carrageenan challenge; type: functional; method in brief: as §2
Rattus norvegicus [8] = test: Antiinflammatory activity in Sprague-Dawley rat assessed as inhibition of carrageenan-induced paw edema at 50 mg/kg, ip dosed 30 mins before carrageenan challenge; type: functional, organism-based; parameters: dose 50 mg/kg; method in brief: as §2
Rattus norvegicus [9] = test: Antiinflammatory activity in Sprague-Dawley rat assessed as inhibition of carrageenan-induced paw edema at 25 mg/kg, ip dosed 30 mins before carrageenan challenge measured at 24 hrs post carrageenan challenge; type: functional; details: route intraperitoneal; method in brief: as §2
Rattus norvegicus [10] = test: Antiinflammatory activity in Sprague-Dawley rat assessed as inhibition of carrageenan-induced paw edema at 25 mg/kg, ip dosed 30 mins before carrageenan challenge measured before 6 hrs post carrageenan challenge; type: functional, organism-based; parameters: dose 25 mg/kg; method in brief: as §2

Compound | Ratio [1] | pEC50 (RAW264.7 [2]) | Ratio [4] | CC50 at 24 h [3] [µM] | Ratio (RAW264.7 [5]) | Activity (Rattus norvegicus [6]) | inhibition (Rattus norvegicus [7]) | Activity (Rattus norvegicus [8]) | inhibition in vivo at 50 mg/kg (Rattus norvegicus [7]; route intraperitoneal) [%] | inhibition in vivo at 25 mg/kg (Rattus norvegicus [9]) [%] | Activity (Rattus norvegicus [10])
CC/C=C\C[C@H]1C(=O)C=C[C@H]1CC(=O)OCCOC | 0.1 | 4.57 | 0 | 160 | 6 | – | – | – | – | – | –
CC/C=C\C[C@H]1C(=O)C=C[C@H]1CC(=O)OCCOCCOCCO | 7.6 | 4.38 | 3.5 | 162 | 4 | – | – | – | – | – | –
CC/C=C\C[C@H]1C(=O)C=C[C@H]1CC(=O)Oc1ccccc1OC | 0 | 4.49 | – | 161 | 5 | – | – | – | – | – | –
CC/C=C\CC1C(=O)C=CC1CC(=O)OC (stereo not given) | 0.1 | 4.72 | 0 | 140 | 7 | – | – | – | – | – | –
CC/C=C\C[C@H]1C(=O)C(Cl)=C[C@H]1CC(=O)OCCO | – | 6.24 | – | 6.25 | 10.8 | inactive | – | Active | 62.4 | – | –
CC/C=C\C[C@H]1C(=O)C=C[C@H]1CC(=O)OCCCC | 0 | 4.64 | – | 31 | 1 | – | – | – | – | – | –
CC/C=C\C[C@H]1C(=O)C=C[C@H]1CC(=O)OCc1ccccc1 | 0.2 | 4.70 | 0 | 31 | 1 | – | – | – | – | – | –
CC/C=C\C[C@H]1C(=O)C=C[C@H]1CC(=O)Oc1ccccc1 | 0 | 4.48 | – | 158 | 5 | – | – | – | – | – | –
CC/C=C\C[C@H]1C(=O)C(Cl)=C[C@H]1CC(=O)OC1CCCCC1 | – | 6.19 | – | 9.69 | 14.9 | – | – | – | – | – | –
CC/C=C\C[C@H]1C(=O)C=C[C@H]1CC(=O)OC(C)C | 0.5 | 4.70 | 0.1 | 58 | 3 | – | – | – | – | – | –
CC/C=C\C[C@H]1C(=O)C=C[C@H]1CC(=O)OCCOCCOCCOC | 0.3 | 4.46 | 0 | 163 | 5 | – | – | – | – | – | –
COc1ccc2c(c1)c(CC(=O)O)c(C)n2C(=O)c1ccc(Cl)cc1 [INDOMETHACIN] | – | – | – | – | – | – | – | – | – | 57.1 | Active
CC/C=C\C[C@H]1C(=O)C=C[C@H]1CC(=O)OCCOCCOC | 0.3 | 4.48 | 0 | 161 | 5 | – | – | – | – | – | –
CC/C=C\C[C@H]1C(=O)C=C[C@H]1CC(=O)OC(C)COC (stereo not given in full) | 0.5 | 4.64 | 0.2 | 161 | 7 | – | – | – | – | – | –

The remaining molecules from weak to strong by pEC50 (RAW264.7 [2]), led by results:

Ratio [1] | pEC50 (RAW264.7 [2]) | Ratio [4] | Compound | CC50 at 24 h [3] [µM] | Ratio (RAW264.7 [5]) | Activity (Rattus norvegicus [6]) | inhibition (Rattus norvegicus [7]) | Activity (Rattus norvegicus [8]) | inhibition in vivo at 50 mg/kg (Rattus norvegicus [7]; route intraperitoneal) [%] | inhibition in vivo at 25 mg/kg (Rattus norvegicus [9]) [%] | Activity (Rattus norvegicus [10])
5.9 | 4.44 | 3.1 | CC/C=C\C[C@H]1C(=O)C=C[C@H]1CC(=O)OCCOCCO | 166 | 5 | – | – | – | – | – | –
0 | 4.60 | – | CC/C=C\C[C@H]1C(=O)C=C[C@H]1CC(=O)OCCCCC | 37 | 1 | – | – | – | – | – | –
1.7 | 4.62 | 0.7 | CC/C=C\C[C@H]1C(=O)C=C[C@H]1CC(=O)OCCO | 161 | 7 | – | – | – | – | – | –
0 | 4.64 | – | CC/C=C\C[C@H]1C(=O)C=C[C@H]1CC(=O)Oc1ccc(O)cc1 | 49 | 2 | – | – | – | – | – | –
0 | 4.64 | – | CC/C=C\C[C@H]1C(=O)C=C[C@H]1CC(=O)OCCC | 35 | 1 | – | – | – | – | – | –
4.1 | 4.66 | 1.1 | CC/C=C\C[C@H]1C(=O)C=C[C@H]1CC(=O)OC1CCCCC1 | 31 | 2 | – | – | – | – | – | –
0.4 | 4.66 | 0.1 | CC/C=C\C[C@H]1C(=O)C=C[C@H]1CC(=O)OC(C)CC (stereo not given in full) | 53 | 2 | – | – | – | – | – | –
11.2 | 4.70 | 9.8 | CC/C=C\C[C@H]1C(=O)C=C[C@H]1CC(=O)OC(C)(C)C | 33 | 1 | – | – | – | – | – | –
0 | 4.70 | – | CC/C=C\C[C@H]1C(=O)C=C[C@H]1CC(=O)OCC | 146 | 7 | – | – | – | – | – | –
1.4 | 4.74 | 0.4 | CC/C=C\C[C@H]1C(=O)C=C[C@H]1CC(=O)OC(C)c1ccccc1 (stereo not given in full) | 31 | 2 | – | – | – | – | – | –
– | 6.08 | – | CC/C=C\C[C@H]1C(=O)C(Cl)=C[C@H]1CC(=O)OC(C)(C)C | 11.5 | 13.9 | inactive | Active | Active | – | – | –
